Results taken from ChEMBL document CHEMBL4229443, “Activation studies with amines and amino acids of the α-carbonic anhydrase from the pathogenic protozoan Trypanosoma cruzi” (Bioorg Med Chem, 2018).

Compound: N[C@@H](Cc1c[nH]c2ccccc12)C(=O)O
Assay: Activation of Trypanosoma cruzi CA assessed as Kcat at 10 uM preincubated for 15 mins followed by CO2 addition by stopped-flow assay (reference value: 1.2 10^6/s)
Method in brief: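 kcat of recombinant TcCA measured with 10 µM activator after 15 min pre-incubation at room temperature. Stopped-flow CO2 hydration in 10 mM Hepes pH 7.5 with 0.1 M Na2SO4 and 0.2 mM phenol red (557 nm), 25 °C. Initial velocities from the first 5–10% of the reaction, uncatalyzed rate subtracted. Mean of at least three determinations.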

B1: Carbonic anhydrase-like protein, putative (Trypanosoma cruzi (strain CL Brener)), Q4CVY4 (protein)
chain: MTCGIRRGEGREGSKMVKAVIFSLLCLHVHALMSPVSAENGYTTAGLPREKPQGPQWGYTNLTAWPKLCQTGKQQSPVSFSELQPNEVVHRKDMGPLVFSRDCKFAAEKTSLKIENEVNTISVRFIPLDDPTNKFPSLCTVRDPTDPDSPEYHLVSMHFHSPAEHVLPCANPDAELHLVFAHTQQSRQPHLMVVVVQLVASDKINSTSVAALKHILLDGSLPPKRAVTTCTLTENMTIAGFLPQSGSYFAYNGSLTTPPCTEGVLFVVLTSPQIISKTALERLVEAFQRARPGNHNGNHRPTQPLNGRVVYHFVDMHHMNYSMCMRDMENHHTNSSQMAGMSGAMQHMNCSMCMRNMENHHKNSSQMEGMSGAMQHMNCSMCMRNMENHHKNSSQMAGMSGAMQHMNCSMCMRNMENHHTNSSQMAGMSGAMQHMNCSMCMRNMENHHKNSSQMAGMSGAMQHMNCSMCMRNMENHHTNSSQMAGMSGAMQHMNCSMCMRNMENHHTNSSQMAGMSGAMQHMNCSMCMRNMENHHKNSSQMEGMSSEEMSMMERSANESSGAQLAGLASEENATNTSSAPANKWPHQFNSRERLFLIAAALVLLLVTFILYRWRNSSARETETESLFRSHEGYGTTNP
kcat: 7.8 ×10⁶ /s
